Results reported in ChEMBL document CHEMBL1123964, “Potent, long-acting luteinizing hormone-releasing hormone antagonists containing new synthetic amino acids: N,N'-dialkyl-D-homoarginines” (J Med Chem, 1988).
Square brackets hold non-standard residues; d marks the D form. Peptide text beside a SMILES is read from it. dPhe(4-Cl) = N[C@H](Cc1ccc(Cl)cc1)C(=O)O; dPhe(4-F) = N[C@H](Cc1ccc(F)cc1)C(=O)O; d2Nal = N[C@H](Cc1ccc2ccccc2c1)C(=O)O

Key:
[1] = molecular target: T1, Gonadotropin-releasing hormone receptor (Rattus norvegicus) (UniProt P30969); assay: Antiovulatory activity on diestrus II following administration as a solution in corn oil (24h earlier) in rat.; format: functional, organism-based
T1 sequence (whole entry): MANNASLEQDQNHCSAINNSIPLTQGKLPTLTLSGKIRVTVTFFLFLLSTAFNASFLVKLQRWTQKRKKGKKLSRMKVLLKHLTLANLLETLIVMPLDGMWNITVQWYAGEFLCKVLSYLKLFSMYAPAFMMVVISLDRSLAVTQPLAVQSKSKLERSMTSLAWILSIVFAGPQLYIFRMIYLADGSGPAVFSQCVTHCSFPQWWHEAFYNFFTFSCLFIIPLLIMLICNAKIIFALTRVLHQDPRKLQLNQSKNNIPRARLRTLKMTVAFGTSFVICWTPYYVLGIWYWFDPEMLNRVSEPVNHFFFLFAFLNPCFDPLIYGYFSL
How it was run: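 Female rats with at least two normal 4-day cycles before the test cycle were selected. They received the analogue sc in corn oil at noon on diestrus II, 24 h before the proestrus dosing time. On the morning of expected estrus the oviducts were examined under a dissecting microscope, and freshly ovulated eggs were counted. ED50 was taken from percent ovulating versus log-dose, with 10 rats per dose group and usually three or more dose groups.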

[2] = molecular target: T1, Gonadotropin-releasing hormone receptor (Rattus norvegicus); assay: Antiovulatory activity on proestrus following administration of solution in corn oil in rat.; format: functional, organism-based
How it was run: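 Rats with at least two normal 4-day cycles were used. They were injected sc with the analogue in corn oil at noon on proestrus, about 2 h before the preovulatory LH-RH surge. Oviducts were removed on the morning of expected estrus and checked microscopically for fresh eggs, which were counted. ED50 came from percent of females ovulating plotted against log-dose, with 10 animals per dose group.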

[3] = molecular target: T1, Gonadotropin-releasing hormone receptor (Rattus norvegicus); assay: Antiovulatory activity on proestrus was measured by administering as a solution in 50% propylene glycol / 0.9% saline in rat; format: functional

Row | SMILES | ED50 (ug injection-1) [1] | ED50 (ug injection-1) [2] | ED50 (ug injection-1) [3]
1 | CC(=O)N1CCC[C@H]1C(=O)N[C@H](Cc1ccc(F)cc1)C(=O)N[C@H](Cc1ccc2ccccc2c1)C(=O)N[C@@H](CO)C(=O)NC(Cc1ccc(O)cc1)C(=O)N[C@@H](Cc1ccc2ccccc2c1)C(=O)N[C@@H](CC(C)C)C(=O)N[C@@H](CCCN=C(N)N)C(=O)N1CCC[C@H]1C(=O)NCC(N)=O (stereo in doubt) | 140 | 3.3 | 2.2
2 | CCNC(=NCCCC[C@@H](NC(=O)[C@H](Cc1ccc(O)cc1)NC(=O)[C@H](CO)NC(=O)[C@@H](Cc1c[nH]c2ccccc12)NC(=O)[C@@H](Cc1ccc(Cl)cc1)NC(=O)[C@@H](Cc1c[nH]c2ccccc12)NC(C)=O)C(=O)N[C@@H](CC(C)C)C(=O)N[C@@H](CCCN=C(N)N)C(=O)N1CCC[C@H]1C(=O)NCC(N)=O)NCC |  | 3.4 | 
3 | CC(=O)N[C@H](Cc1ccc2ccccc2c1)C(=O)N[C@H](Cc1ccc(Cl)cc1)C(=O)N[C@H](Cc1cccnc1)C(=O)N[C@@H](CO)C(=O)N[C@@H](Cc1ccc(O)cc1)C(=O)N[C@H](CCCN=C(N)N)C(=O)N[C@@H](CC(C)C)C(=O)N[C@@H](CCCN=C(N)N)C(=O)N1CCC[C@H]1C(=O)N[C@H](C)C(N)=O |  | 0.3 | 0.5
4 | CCNC(=NCCCC[C@@H](NC(=O)[C@H](Cc1ccc(O)cc1)NC(=O)[C@H](CO)NC(=O)[C@@H](Cc1c[nH]c2ccccc12)NC(=O)[C@@H](Cc1ccc(F)cc1)NC(=O)[C@@H](Cc1ccc2ccccc2c1)NC(C)=O)C(=O)N[C@@H](CC(C)C)C(=O)N[C@@H](CCCN=C(N)N)C(=O)N1CCC[C@H]1C(=O)NCC(N)=O)NCC | 3.5 | 1.4 | 1.6
5 | CCNC(=NCCCC[C@@H](NC(=O)[C@H](Cc1ccc(O)cc1)NC(=O)[C@H](CO)NC(=O)[C@@H](Cc1ccc2ccccc2c1)NC(=O)[C@@H](Cc1ccc(Cl)cc1)NC(=O)[C@@H](Cc1ccc2ccccc2c1)NC(C)=O)C(=O)N[C@@H](CC(C)C)C(=O)N[C@@H](CCCN=C(N)N)C(=O)N1CCC[C@H]1C(=O)N[C@H](C)C(N)=O)NCC |  | 1.7 | 
6 | CCCNC(=NCCCC[C@@H](NC(=O)[C@H](Cc1ccc(O)cc1)NC(=O)[C@H](CO)NC(=O)[C@@H](Cc1c[nH]c2ccccc12)NC(=O)[C@@H](Cc1ccc(Cl)cc1)NC(=O)[C@@H](Cc1ccc(Cl)cc1)NC(C)=O)C(=O)N[C@@H](CC(C)C)C(=O)N[C@@H](CCCN=C(N)N)C(=O)N1CCC[C@H]1C(=O)NCC(N)=O)NCCC | 16 | 2.3 | 2.6
7 | CC(=O)N[C@H](Cc1ccc(Cl)cc1)C(=O)N[C@H](Cc1ccc(Cl)cc1)C(=O)N[C@H](Cc1c[nH]c2ccccc12)C(=O)N[C@@H](CO)C(=O)N[C@@H](Cc1ccc(O)cc1)C(=O)N[C@H](CCCN=C(N)N)C(=O)N[C@@H](CC(C)C)C(=O)N[C@@H](CCCN=C(N)N)C(=O)N1CCC[C@H]1C(=O)N[C@H](C)C(N)=O (Ac-[dPhe(4-Cl)][dPhe(4-Cl)][dW]SY[dR]LRP[dA]-NH2) | 5 | 1.2 | 1.7
8 | CNC(=NCCCC[C@@H](NC(=O)[C@H](Cc1ccc(O)cc1)NC(=O)[C@H](CO)NC(=O)[C@@H](Cc1c[nH]c2ccccc12)NC(=O)[C@@H](Cc1ccc(Cl)cc1)NC(=O)[C@@H](Cc1ccc(Cl)cc1)NC(C)=O)C(=O)N[C@@H](CC(C)C)C(=O)N[C@@H](CCCN=C(N)N)C(=O)N1CCC[C@H]1C(=O)N[C@H](C)C(N)=O)NC | 5.6 | 1 | 1.6
9 | CCCNC(=NCCCC[C@@H](NC(=O)[C@H](Cc1ccc(O)cc1)NC(=O)[C@H](CO)NC(=O)[C@@H](Cc1c[nH]c2ccccc12)NC(=O)[C@@H](Cc1ccc(Cl)cc1)NC(=O)[C@@H](Cc1ccc(Cl)cc1)NC(C)=O)C(=O)N[C@@H](CC(C)C)C(=O)N[C@@H](CCCN=C(N)N)C(=O)N1CCC[C@H]1C(=O)N[C@H](C)C(N)=O)NCCC | 14 | 2 | 2.6
10 | CCNC(=NCCCC[C@@H](NC(=O)[C@H](Cc1ccc(O)cc1)NC(=O)[C@H](CO)NC(=O)[C@@H](Cc1c[nH]c2ccccc12)NC(=O)[C@@H](Cc1ccc(Cl)cc1)NC(=O)[C@@H](Cc1ccc2ccccc2c1)NC(C)=O)C(=O)N[C@@H](CC(C)C)C(=O)N[C@@H](CCCN=C(N)N)C(=O)N1CCC[C@H]1C(=O)NCC(N)=O)NCC | 2.5 | 1 | 2
11 | CCCCNC(=NCCCC[C@@H](NC(=O)[C@H](Cc1ccc(O)cc1)NC(=O)[C@H](CO)NC(=O)[C@@H](Cc1c[nH]c2ccccc12)NC(=O)[C@@H](Cc1ccc(Cl)cc1)NC(=O)[C@@H](Cc1ccc2ccccc2c1)NC(C)=O)C(=O)N[C@@H](CC(C)C)C(=O)N[C@@H](CCCN=C(N)N)C(=O)N1CCC[C@H]1C(=O)N[C@H](C)C(N)=O)NCCCC | > 16 |  | 3.4
12 | CCNC(=O)[C@@H]1CCCN1C(=O)[C@H](CCCN=C(N)N)NC(=O)[C@H](CC(C)C)NC(=O)[C@@H](CCCCN=C(NCC)NCC)NC(=O)[C@H](Cc1ccc(O)cc1)NC(=O)[C@H](CO)NC(=O)[C@@H](Cc1c[nH]c2ccccc12)NC(=O)[C@@H](Cc1ccc(Cl)cc1)NC(=O)[C@@H](Cc1ccc2ccccc2c1)NC(C)=O | > 16 |  | 2.4
13 | CCNC(=NCCCC[C@@H](NC(=O)[C@H](Cc1ccc(O)cc1)NC(=O)[C@H](CO)NC(=O)[C@@H](Cc1c[nH]c2ccccc12)NC(=O)[C@@H](Cc1ccc(Cl)cc1)NC(=O)[C@@H](Cc1ccc(Cl)cc1)NC(C)=O)C(=O)N[C@@H](CC(C)C)C(=O)NC(CCCN=C(N)N)C(=O)N1CCC[C@H]1C(=O)N[C@H](C)C(N)=O)NCC (some centres undefined) | 3.3 | 1.6 | 1.7
14 | CCNC(=NCCCC[C@@H](NC(=O)[C@H](Cc1ccc(O)cc1)NC(=O)[C@H](CO)NC(=O)[C@@H](Cc1c[nH]c2ccccc12)NC(=O)[C@@H](Cc1ccc(Cl)cc1)NC(=O)[C@@H](Cc1ccc2ccccc2c1)NC(C)=O)C(=O)N[C@@H](CC(C)C)C(=O)N[C@@H](CCCN=C(N)N)C(=O)N1CCC[C@H]1C(=O)NNC(N)=O)NCC | 9.5 |  | 0.55
15 | CC(=O)N[C@H](Cc1ccc(Cl)cc1)C(=O)N[C@H](Cc1ccc(Cl)cc1)C(=O)N[C@H](Cc1c[nH]c2ccccc12)C(=O)N[C@@H](CO)C(=O)N[C@@H](Cc1ccc(O)cc1)C(=O)N[C@H](CCCCN=C(N)N)C(=O)N[C@@H](CC(C)C)C(=O)N[C@@H](CCCN=C(N)N)C(=O)N1CCC[C@H]1C(=O)N[C@H](C)C(N)=O | < 8 | 2 | 1.3
16 | CCNC(=NCCCC[C@@H](NC(=O)[C@H](Cc1ccc(O)cc1)NC(=O)[C@H](CO)NC(=O)[C@@H](Cc1c[nH]c2ccccc12)NC(=O)[C@@H](Cc1ccc(Cl)cc1)NC(=O)[C@@H](Cc1ccc(Cl)cc1)NC(C)=O)C(=O)N[C@@H](CC(C)C)C(=O)N[C@@H](CCCN=C(N)N)C(=O)N1CCC[C@H]1C(=O)NCC(N)=O)NCC | 16 | 2.4 | 2
17 | CNC(=NCCCC[C@@H](NC(=O)[C@H](Cc1ccc(O)cc1)NC(=O)[C@H](CO)NC(=O)[C@@H](Cc1c[nH]c2ccccc12)NC(=O)[C@@H](Cc1ccc(F)cc1)NC(=O)[C@@H](Cc1ccc2ccccc2c1)NC(C)=O)C(=O)N[C@@H](CC(C)C)C(=O)N[C@@H](CCCN=C(N)N)C(=O)N1CCC[C@H]1C(=O)NCC(N)=O)NC | 5 | 0.8 | 1.7
18 | CCCNC(=NCCCC[C@@H](NC(=O)[C@H](Cc1ccc(O)cc1)NC(=O)[C@H](CO)NC(=O)[C@@H](Cc1c[nH]c2ccccc12)NC(=O)[C@@H](Cc1ccc(F)cc1)NC(=O)[C@@H](Cc1ccc2ccccc2c1)NC(C)=O)C(=O)N[C@@H](CC(C)C)C(=O)N[C@@H](CCCN=C(N)N)C(=O)N1CCC[C@H]1C(=O)NCC(N)=O)NCCC | 12 | 4.7 | 2.4
19 | CCNC(=NCCCC[C@@H](NC(=O)[C@H](Cc1ccc(O)cc1)NC(=O)[C@H](CO)NC(=O)[C@@H](Cc1c[nH]c2ccccc12)NC(=O)[C@@H](Cc1ccc(Cl)cc1)NC(=O)[C@@H](Cc1ccc2ccccc2c1)NC(C)=O)C(=O)N[C@@H](CC(C)C)C(=O)N[C@@H](CCCN=C(N)N)C(=O)N1CCC[C@H]1C(=O)N[C@H](C)C(N)=O)NCC (stereo in doubt) | 2.5 | 0.5 | 0.7
20 | CC(=O)N[C@H](Cc1ccc2ccccc2c1)C(=O)N[C@H](Cc1ccc(F)cc1)C(=O)N[C@H](Cc1c[nH]c2ccccc12)C(=O)N[C@@H](CO)C(=O)N[C@@H](Cc1ccc(O)cc1)C(=O)N[C@H](CCCN=C(N)N)C(=O)N[C@@H](CC(C)C)C(=O)N[C@@H](CCCN=C(N)N)C(=O)N1CCC[C@H]1C(=O)NCC(N)=O (Ac-[d2Nal][dPhe(4-F)][dW]SY[dR]LRPG-NH2) | 9 | 1.1 | 2.4
21 | CC(=O)N[C@H](Cc1ccc(Cl)cc1)C(=O)N[C@H](Cc1ccc(Cl)cc1)C(=O)N[C@H](Cc1c[nH]c2ccccc12)C(=O)N[C@@H](CO)C(=O)N[C@@H](Cc1ccc(O)cc1)C(=O)N[C@H](CCCCN=C(NC(C)C)NC(C)C)C(=O)N[C@@H](CC(C)C)C(=O)N[C@@H](CCCN=C(N)N)C(=O)N1CCC[C@H]1C(=O)N[C@H](C)C(N)=O | > 16 |  | 16
